Source: ChEMBL document CHEMBL1240495, “Alpha,beta-unsaturated N-acylpyrrole peptidyl derivatives: new proteasome inhibitors” (J Med Chem, 2010)
Peptide text beside a SMILES is read from it. * marks the point of attachment. Cbz = O=C(OCc1ccccc1)*

What was measured:
[1] = test system: JIYOYE; test: Cytotoxicity against human Jijoye cells at 10 uM after 3 days by trypan blue exclusion assay; assay type: cell-based; details: 72 h
How it was run: (§1)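 LCL and Burkitt's lymphoma JiJoye cells seeded in duplicate at 50 × 10³ cells/mL in medium with 10% FCS. Exposed to 0.1–10 μM compound or medium alone. Viability and proliferation followed for 3 days by Trypan blue exclusion and cell counting.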

[2] = Inhibition of trypsin-like activity of 20S proteasome beta2 from human LCL cells after 30 mins
[3] = test system: 20S proteasome beta1 subunit (Homo sapiens); test: Inhibition of PGPH catalytic activity of 20S proteasome beta1 in human LCL cells after 12 hrs by in vivo assay
[4] = test system: 20S proteasome beta1 subunit (Homo sapiens); test: Inhibition of PGPH catalytic activity of 20S proteasome beta1 in human LCL cells after 12 hrs
[5] = Inhibition of trypsin-like activity of 20S proteasome beta 2 in human LCL cells after 12 hrs by in vivo assay
How it was run: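 LCLs exposed to inhibitor for 12 h at 37 °C. Proteasomes then partially purified and incubated 30 min at 37 °C in activity buffer with Suc-LLVY-AMC (chymotrypsin-like), Boc-LRR-AMC (trypsin-like) or Z-LLE-AMC (postacidic). Fluorescence read at ex 360/em 465 nm.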

[6] = Cytotoxicity against human LCL cells at 10 uM after 3 days by trypan blue exclusion assay; assay type: cell-based; details: 72 h; how it was run: as §1
[7] = test system: 20S proteasome beta5 subunit (Homo sapiens); test: Inhibition of chymotrypsin-like activity of 20S proteasome beta5 in human LCL cells after 12 hrs by in vivo assay
[8] = Inhibition of chymotrypsin-like activity of 20S proteasome in human LCL cells after 12 hrs

IC50 [2] [nM] | IC50 [3] [nM] | IC50 [4] [nM] | IC50 [5] [nM] | IC50 [7] [nM] | IC50 [8] [nM] | SMILES | Activity [1] | Activity [6]
> 10000 | 58 | 36 | > 10000 | > 10000 | 5080 | CC(C)C[C@@H](/C=C/C(=O)n1cccc1)NC(=O)[C@H](CO)NC(=O)[C@@H](NC(=O)CCCCCCCNC(=O)OCc1ccccc1)C(C)C | Not Active | Not Active
> 10000 | 135 | 65 | > 10000 | 5600 | 3630 | Cc1c(O)cccc1C(=O)N[C@@H](CC(C)C)C(=O)N[C@@H](CC(C)C)C(=O)N[C@H](/C=C/C(=O)n1cccc1)CC(C)C | Not Active | Not Active
> 10000 |  | 91 |  |  | 7890 | CC(C)C[C@@H](/C=C/C(=O)n1cccc1)NC(=O)[C@H](CC(C)C)NC(=O)[C@H](CC(C)C)NC(=O)OCc1ccccc1 |  | 
> 10000 |  | 178 |  |  | > 10000 | Cc1c(O)cccc1C(=O)N[C@H](C(=O)N[C@@H](CO)C(=O)N[C@H](/C=C/C(=O)n1cccc1)CC(C)C)C(C)C |  | 
> 10000 | 116 | 62 | > 10000 | > 10000 | > 10000 | CC(C)C[C@@H](/C=C/C(=O)n1cccc1)NC(=O)[C@H](CC(C)C)NC(=O)[C@H](CC(C)C)NC(=O)CCCCCCCNC(=O)OCc1ccccc1 |  | 

Further lines, the compound ahead of its results:

SMILES | IC50 [2] [nM] | IC50 [3] [nM] | IC50 [4] [nM] | IC50 [5] [nM] | IC50 [7] [nM] | IC50 [8] [nM] | Activity [1] | Activity [6]
CC[C@H](C)[C@H](NC(=O)[C@H]([C@@H](C)CC)N(C)C(C)=O)C(=O)N[C@H](C(=O)N[C@@H](CC(C)C)C(=O)[C@@]1(C)CO1)[C@@H](C)O [EPOXOMYCIN] |  |  |  |  |  | 5 |  | 
CC(C)C[C@@H](/C=C/C(=O)n1cccc1)NC(=O)[C@H](CO)NC(=O)[C@@H](NC(=O)OCc1ccccc1)C(C)C | > 10000 |  | 122 |  |  | > 10000 |  | 
CC(C)C[C@@H](C=O)NC(=O)[C@H](CC(C)C)NC(=O)[C@H](CC(C)C)NC(=O)OCc1ccccc1 [MG-132] (Cbz-Leu-Leu-Leu-aldehyde) | 1080 |  |  |  |  | 2 |  | 
CC(C)C[C@@H](/C=C/C(=O)n1cccc1)NC(=O)[C@H](CO)NC(=O)[C@@H](NC(=O)CCCCCNC(=O)OCc1ccccc1)C(C)C | > 10000 | 147 | 97 | > 10000 | > 10000 | > 10000 |  | 
CC(C)C[C@@H](/C=C/C(=O)n1cccc1)NC(=O)[C@H](CC(C)C)NC(=O)[C@H](CC(C)C)NC(=O)CCCCCNC(=O)OCc1ccccc1 | > 10000 |  | 155 |  |  | > 10000 |  | 
